Test results from ChEMBL document CHEMBL1126881, “3-Nitro-3,4-dihydro-2(1H)-quinolones. Excitatory amino acid antagonists acting at glycine-site NMDA and (RS)-alpha-amino-3-hydroxy-5-methyl-4-isoxazolepropionic acid receptors” (J Med Chem, 1993).

Legend:
Rattus norvegicus [1] = organism: Rattus norvegicus; assay: In vitro evaluation to antagonize NMDA responses in rat cortical slice preparation; format: functional
In short: (§1)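 Rat cortical slice preparation. Apparent Kb was calculated from the rightward shift of the agonist (NMDA or AMPA) concentration-response curve produced by the antagonist. Values are means of three determinations.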

Rattus norvegicus [2] = organism: Rattus norvegicus; assay: In vitro evaluation to antagonize AMPA responses in rat cortical slice preparation; format: functional; in short: as §1
Mus musculus [3] = assay: In vivo evaluation to protect DBA/2 mice against audiogenic seizure ip 30 min prior to noise stimulation; format: functional
In short: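 DBA/2 mice dosed intraperitoneally 30 min before noise stimulation and scored for protection against audiogenic seizure. Results are reported as ED50 (mg/kg) or as number protected/number tested at a single dose (50, 75 or 100 mg/kg, groups of 8).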

[4] = biological target: Glutamate receptor ionotropic, NMDA 1 (Rattus norvegicus, UniProt P35439); assay: Binding affinity towards NMDA receptor to displace [3H]L-689,560 from rat cortical membranes
Mus musculus [5] = assay: In vivo evaluation to protect DBA/2 mice against audiogenic seizure at 75 mg/kg ip 30 min prior to noise stimulation; 2 out of 8 mouse effected; format: functional; settings: route intraperitoneal
[6] = pKa value was determined; Value ranges from 5-6; format: physicochemical
[7] = pKa value was determined; format: physicochemical
Mus musculus [8] = assay: In vivo evaluation to protect DBA/2 mice against audiogenic seizure at 100 mg/kg ip 30 min prior to noise stimulation; 0 out of 8 mouse effected; format: functional; settings: route intraperitoneal
Mus musculus [9] = assay: In vivo evaluation to protect DBA/2 mice against audiogenic seizure at 50 mg/kg ip 30 min prior to noise stimulation; 0 out of 8 mouse effected; format: functional; settings: route intraperitoneal

Row | IC50 [4] | pKa [7] | SMILES | Kb (Rattus norvegicus [1]) | other results
1 | > 100 µM | – | COC(=O)Cc1c(C(=O)OC)c(O)nc2cc(Cl)ccc12 | – | –
2 | > 100 µM | 10.8 | COC(=O)CC1c2ccc(Cl)cc2NC(=O)C1S(=O)(=O)c1ccccc1 (stereo not given) | – | –
3 | 2.53 µM | – | O=C(CC1c2ccc(Cl)cc2NC(=O)C1[N+](=O)[O-])NCc1ccccc1 (stereo not given) | – | Protected (Mus musculus [8]): 0
4 | > 100 µM | > 11 | COC(=O)CC1c2ccc(Cl)cc2NC(=O)C1C(=O)OC (stereo not given) | – | –
5 | 12 µM | 10.2 | COC(=O)CC1c2ccc(Cl)cc2NC(=O)C1C#N (stereo not given) | – | –
6 | > 100 µM | – | COC(=O)CC1CC(=O)Nc2cc(Cl)ccc21 (stereo not given) | – | –
7 | > 100 µM | > 11 | COC(=O)CC1c2ccc(Cl)cc2NC(=O)C1S(C)(=O)=O (stereo not given) | – | –
8 | 7.43 µM | – | O=C(CC1c2ccc(Cl)cc2NC(=O)C1[N+](=O)[O-])Nc1ccccc1 (stereo not given) | > 10 µM | –

The next lines start with the compound.

Row | SMILES | IC50 [4] | pKa [7] | Kb (Rattus norvegicus [1]) | other results
9 | O=C1Nc2cc(Cl)ccc2CC1[N+](=O)[O-] (stereo not given) | 0.414 µM | – | 6.7 µM | Kb (Rattus norvegicus [2]): 9.2 µM; ED50 (Mus musculus [3]): 13.2 mg/kg
10 | CCOC(=O)CC1c2ccc(Cl)cc2NC(=O)C1[N+](=O)[O-] (stereo not given) | 2.23 µM | – | 8.1 µM | –
11 | COC(=O)CC1c2ccc(Cl)cc2NC(=O)C1[N+](=O)[O-] (stereo not given) | 1.32 µM | – | 7 µM | Kb (Rattus norvegicus [2]): 139 µM; Protected (Mus musculus [5]): 2; pKa [6]: ~5
12 | CN(C)C(=O)CC1c2ccc(Cl)cc2NC(=O)C1[N+](=O)[O-] (stereo not given) | – | – | 22.2 µM | Protected (Mus musculus [8]): 0
13 | CNC(=O)CC1c2ccc(Cl)cc2NC(=O)C1[N+](=O)[O-] (stereo not given) | 12.4 µM | – | >30 | –
14 | CN(C(=O)CC1c2ccc(Cl)cc2NC(=O)C1[N+](=O)[O-])c1ccccc1 (stereo not given) | 1.84 µM | – | > 10 µM | Protected (Mus musculus [9]): 0
15 | COC(=O)CC1c2ccccc2NC(=O)C1[N+](=O)[O-] (stereo not given) | 28.6 µM | – | – | –
16 | COC(=O)CC1c2ccc(Cl)cc2NC(=O)C1S(=O)(=O)c1ccc([N+](=O)[O-])cc1 (stereo not given) | > 100 µM | 9.9 | – | –
17 | COC(=O)CC1c2ccc(Cl)cc2NC(=O)C1C(=O)c1ccccc1 (stereo not given) | > 100 µM | ~9 | – | –
18 | Cc1noc(CC2c3ccc(Cl)cc3NC(=O)C2[N+](=O)[O-])n1 (stereo not given) | 5.59 µM | – | 25.9 µM | Protected (Mus musculus [8]): 0
